Most compounds without a hit are left out; they make up all but 2.3% or so of the library.
TRPC6 activator = activates the mouse TRPC6 cation channel | HEK293-TRPC6 membrane potential dye fluorescence; hits give high values | B-score at 10 µM | hit rate 0.13% among 310,000 | AID 2550;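 active means B-score of the integrated fluorescence ratio above library mean plus 3 SD, and starting fluorescence ratio within library mean plus 5 SD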;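 further: higher score means more depolarization so channel activation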
TRPC4 inh = TRPC4 (mouse) channel inhibition; Q9QUQ5; HEK293 TRPC4beta/mu-opioid, DAMGO-evoked Fluo4 calcium flux; hits give low values; B-score at 10 µM; hit rate 0.39% among 300,000;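 active means B-score over 3 SD under the library average, no early fluorescence shift, positive overall ratio signal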
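Test system – stable TRPC4beta/mu-opioid receptor HEK293 cells · Probe or stimulus – DAMGO, a submaximal dose followed by a maximal one · Dosing – one concentration per compound · Signal – Fluo4 calcium fluorescence by kinetic imaging, 5 s 1 Hz baseline · Evaluation – per-well B score of integrated baseline-normalized Fluo4 ratio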
TRPC4 act = TRPC4 (mouse) channel activation; Q9QUQ5; B-score at 10 µM; hit rate 0.49% among 310,000; HEK293 TRPC4beta/mu-opioid, Fluo4 calcium fluorescence; hits give high values;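 active means B-score above 5 SD of library B-scores, and initial fluorescence ratio not above library mean plus 5 SD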;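 further: positive B-score marks a calcium rise read as TRPC4 activation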
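System: HEK293 cells stably co-expressing mouse TRPC4beta and mu-opioid receptor; Schedule: Fluo4 dye loading 45 min at room temperature, 110 s recording; Detection: Fluo4 fluorescence, kinetic; Evaluation: B-scored integrated calcium fluorescence ratio; Controls: buffer (low) and maximal DAMGO (high).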
TRPC4 potent = allosteric potentiators of mouse TRPC4 channel; hit rate 0.42% among 310,000; HEK293 TRPC4beta/mu-opioid, DAMGO EC20, Fluo-4 Ca2+ flux; hits give high values; Q9QUQ5; B-score at 10 µM;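 active means B-score of calcium response area above 5 SD of library B-scores, with initial fluorescence ratio within 5 SD of library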
TRPC6 inhibitor = blocks the mouse TRPC6 cation channel | Q61143 | HEK293-TRPC6, membrane potential dye, ACh-evoked depolarization; hits give low values | hit rate 1.1% among 310,000 | B-score at 10 µM;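 active means B-score under library mean minus 3 SD, initial fluorescence not abnormally high, positive integrated signal ratio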;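 further: B-score derived from integrated fluorescence ratio over the kinetic read; more negative B-score means stronger inhibition of depolarization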
Large screens that a line does not name were inactive.

CCN(CC(=O)Nc1ccc(NC(C)=O)cc1)C(=O)c1cccnc1Sc1ccc(C)c(C)c1	none
CCOC(=O)c1c(-c2ccc(C)cc2)csc1NC(=O)C1CC=CCC1C(=O)O (configuration not stated)	none
CC1=NN(c2ccccc2)C(=O)/C1=C/c1c(O)n(-c2ccc(F)c(Cl)c2)[nH]c1=O	TRPC4 inh -8
CC(=O)Nc1cccc(C(=O)OC(C(=O)c2ccc(C)cc2)c2ccccc2)c1 (configuration not stated)	TRPC4 potent 17
CN1CCCN(S(=O)(=O)c2ccc(Cl)c(Cl)c2)CC1	TRPC4 potent 12
COc1ccc(C(CNC(=O)c2cc(SC)ccc2Cl)N(C)C)cc1 (configuration not stated)	TRPC4 act 118
CCN(CC)CCCNC(=S)N1CCN(c2nc3ccccc3n2CC)CC1	TRPC4 potent 15
CCc1nnc(NC(=O)CSc2nnc(-c3ccccc3OC)n2-c2ccc(C)cc2)s1	none
CCc1ccc(N(CC(=O)NCCc2ccccc2)C(=O)CCC(=O)Nc2ccccn2)cc1	none
CCCN(c1ccccc1F)S(=O)(=O)c1c[nH]c(C(=O)OC)c1	none
COc1ccc(NC(=O)C2CCN(S(=O)(=O)c3ccc(OC)c(OC)c3)CC2)cc1	none
CN1CCN(Cc2nc3c(c(=O)[nH]c(=O)n3C)n2Cc2c(F)cccc2Cl)CC1	TRPC4 act 80, TRPC4 potent 20
CCCn1ncc(CN2CCC(n3nccc3NC(=O)CCc3ccccc3)CC2)c1C	TRPC4 act 100
O=C(CCN1C(=O)S/C(=C\c2ccccc2)C1=O)NC1CCS(=O)(=O)C1 (configuration not stated)	none
COc1ccc(/C=N/NC(=O)CNC(=O)c2ccncc2)cc1	none
CCCCC(c1nnnn1CC1CCCO1)N1CCN(c2nc3ccccc3s2)CC1 (configuration not stated)	TRPC4 act 88
COc1cccc(-c2nc(NCCN3CCOCC3)c3ccccc3n2)c1O	none
O=C(c1ccc(F)cc1)N1CCN(c2ccc([N+](=O)[O-])cc2-n2cccc2)CC1	TRPC4 potent 24
CC(O)(C#CCN1CCCCCC1)c1ccccc1 (configuration not stated)	none
COc1ccc(CCN2CCCC(CN(C)C(=O)c3ccoc3)C2)cc1 (configuration not stated)	TRPC4 potent 19
CCN1CCN(Cc2nc3c(c(=O)[nH]c(=O)n3C)n2Cc2ccccc2Cl)CC1	TRPC4 potent 28
CCc1ccccc1NC(=O)C1CCCN(c2nccc(C)n2)C1 (configuration not stated)	none
COc1ccc(C(C(=O)NCC2CCCO2)N(C(=O)c2snc(C(N)=O)c2N)c2ccccc2C)cc1OC (configuration not stated)	none
CN(Cc1ccccc1)C(=O)COC(=O)c1cc(NS(=O)(=O)c2cccs2)ccc1O	none
O=C(O)c1ccn2c(C(=O)c3ccc(Cl)cc3)c(-c3ccccc3)cc2c1	TRPC4 inh -6
CCn1cc(C(=O)NCCCN2CCCC(C)C2)c(=O)c2cc(S(=O)(=O)N(C)C3CCCCC3)ccc21 (configuration not stated)	none
CCOc1ccc(NS(=O)(=O)c2ccc(C(=O)N(C)Cc3cccc(OC)c3OC)cc2)cc1	none
COc1ccc(-n2c(-c3ccccc3)cc3c2CCCC3=O)cc1	none
CCOc1cc(O)c(-c2[nH]ncc2-c2nc(C)cs2)cc1CC	TRPC4 potent 20
CN(CCCNC(=O)c1ccc(CS(=O)c2ccc(Br)cc2)o1)Cc1ccccc1 (configuration not stated)	none
Clc1ccc(COc2ccccc2CNCc2cccnc2)cc1	TRPC4 inh -6
O=C1c2ccccc2C(=O)c2c1ccc(C(=O)N1CCCCC1)c2NCCO	none
CN(C)CCCN(C(=O)c1ccc(S(=O)(=O)N2CCc3ccccc32)cc1)c1nc2ccc(F)cc2s1	TRPC4 act 111
COc1ccc(S(=O)(=O)Nc2ncccc2C)c2ccccc12	TRPC4 potent 11
O=C(CCCn1c(=O)[nH]c2ccccc2c1=O)NC1CCCCCC1	none
CC1(C)CC(=O)C2=C(C1)N(c1ccccc1)C(=O)C2(O)C(F)(F)F (configuration not stated)	none
N#Cc1ccccc1NC(=O)CSc1nnc(-c2ccncc2)o1	none
Cn1c(CC(=O)Nc2ccccc2F)nnc1SCC(=O)N1CCOCC1	none
CCOCCOc1nc(C)cc(C)c1S(=O)(=O)c1ccccc1C	none
Cc1cccc(C)c1N1CCc2cn[nH]c21	TRPC4 inh -6
COc1ccccc1NC(=O)c1ccccc1N(Cc1ccccc1)S(C)(=O)=O	none
OCCN(CC#CC(O)(c1ccccc1)c1ccccc1)CCO	none
CCOC(=O)c1c(-c2cccc(C)c2)csc1NC(=O)C1CC=CCC1C(=O)O (configuration not stated)	TRPC4 inh -6
Cc1cccc(-c2csc(N)c2C(=O)OC(C)C)c1	TRPC4 inh -6
O=C(Nc1ccc(F)cc1)Nc1cc(S(=O)(=O)N2CCOCC2)ccc1N1CCCC1	TRPC4 potent 39
CCc1nc(SCC(=O)N2CCCc3ccccc32)c2oc3ccccc3c2n1	TRPC4 inh -5
CCCNC(=O)Cc1c(C)oc2ccccc12	none
CCOC(=O)C1=NN(C(=O)c2cccc(Br)c2)C(O)(C(C)(C)C)C1 (configuration not stated)	TRPC4 act 180
CC1CC(C)CN(CCCNC(=O)c2cn(C)c3ccc(S(=O)(=O)N4CCCC4)cc3c2=O)C1 (configuration not stated)	TRPC4 act 55
Cc1c(N(C)S(=O)(=O)c2cc(C(=O)NCC3CCCO3)ccc2Cl)c(=O)n(-c2ccccc2)n1C (configuration not stated)	TRPC4 inh -7
COc1ccc(NC(=O)CC(CC(=O)O)c2cc(OC)c(OC)c(OC)c2)cc1 (configuration not stated)	none
CCCc1cc(NCCN(C)C)n2c(nc3ccccc32)c1C#N	none
CCCn1c(=O)c2ccccc2n2c(SCCOc3ccc(C)cc3)nnc12	TRPC4 inh -6
Cc1ccc(S(=O)(=O)NC(=O)N2CCN(Cc3c(F)cccc3Cl)CC2)cc1	TRPC4 potent 21
Cc1ccc(-c2csc(NC(=O)C3CC=CCC3C(=O)O)c2C(=O)OC(C)C)cc1 (configuration not stated)	TRPC4 inh -5
CCN1CCN(c2ccc(S(=O)(=O)N3CCCCC3)cc2NC(=O)Cc2ccc(OC)cc2)CC1	TRPC4 act 63
O=c1ccc(-c2nc3cc(Cl)ccc3n2Cc2ccccc2)c[nH]1	TRPC4 potent 10
O=C(C1CCCN(Cc2ccccc2F)C1)N1CCc2ccccc2C1 (configuration not stated)	TRPC4 act 110
O/N=C/Cc1[nH]c2ccccc2c1-c1ccccc1	TRPC4 inh -5
CC1CCCCN1CCCNc1ccc(C(CC(N)=O)NC(=O)Cc2cccc3ccccc23)cc1[N+](=O)[O-] (configuration not stated)	none

High-throughput results (PubChem BioAssay)
